Measured values as given in ChEMBL document CHEMBL1154196, “Synthesis and evaluation of (S,S)-N,N'-bis-[3-(2,2',6,6'-tetramethylbenzhydryloxy)-2-hydroxy-propyl]-ethylenediamine (S2824) analogs with anti-tuberculosis activity” (2009).
Converted amounts (≈) assume the structure as drawn.

Key:
[1] = system: Mycobacterium tuberculosis; assay: Antitubercular activity against Mycobacterium tuberculosis H37Ra after 7 days; assay type: functional; conditions: 168 h
[2] = Selectivity index, ratio of IC50 for human THP1 cells to MIC for Mycobacterium tuberculosis; assay type: functional, THP-1
[3] = system: Mycobacterium tuberculosis; assay: Antitubercular activity against Mycobacterium tuberculosis H37Rv ATCC 25618 after 7 days; assay type: functional; conditions: 168 h
[4] = system: Mycobacterium tuberculosis; assay: Ratio of MBC to MIC for Mycobacterium tuberculosis H37Rv; assay type: functional
How it was run: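 H37Rv MBC obtained by subculturing MIC-assay cultures onto drug-free solid medium and counting CFU. The ratio relates this MBC to the MIC for the same strain.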

[5] = system: Mycobacterium tuberculosis; assay: Antitubercular activity against Mycobacterium tuberculosis H37Rv ATCC 25618 after 2 weeks; assay type: functional; conditions: 336 h
[6] = system: Mycobacterium tuberculosis; assay: Antitubercular activity against drug-sensitive Mycobacterium tuberculosis by radiometric BACTEC460 method; assay type: functional

Structure (SMILES) | MIC [1] [µM] | Ratio [2] | MIC [3] | Ratio [4] | MBC [5] [µg/mL] | MIC [6] [µg/mL]
O[C@@H](CNCCNC[C@H](O)COC(c1ccco1)c1ccco1)COC(c1ccco1)c1ccco1 | 25 (≈ 12.5 µg/mL) | >10 | – | – | – | –
Cc1ccc(C(OC[C@@H](O)CNCCNC[C@H](O)COC(c2ccc(C)cc2)c2ccc(C)cc2)c2ccc(C)cc2)cc1 | 5.24 (≈ 3.13 µg/mL) | >10 | 3.13 µg/mL | 2 | 6.25 (≈ 10.5 µM) | –
O[C@H](CNCCNC[C@@H](O)COC(c1ccc(Br)cc1)c1ccc(Br)cc1)COC(c1ccc(Br)cc1)c1ccc(Br)cc1 | 7.34 (≈ 6.29 µg/mL) | >10 | – | – | – | –
CCOc1ccc(C(OC[C@@H](O)CNCCNC[C@H](O)COC(c2ccc(OCC)cc2)c2ccc(OCC)cc2)c2ccc(OCC)cc2)cc1 | 8.72 (≈ 6.25 µg/mL) | >10 | – | – | – | –
COCOc1ccc(C(OC[C@H](O)CNCCNC[C@@H](O)COC(c2ccc(OCOC)cc2)c2ccc(OCOC)cc2)c2ccc(OCOC)cc2)cc1 | 8 (≈ 6.25 µg/mL) | >10 | – | – | – | –
Cc1ccc(C(OC[C@H](O)CNCCNC[C@@H](O)COC(c2ccc(C)cc2)c2ccc(C)cc2)c2ccc(C)cc2)cc1 | 5.24 (≈ 3.13 µg/mL) | >10 | 3.13 µg/mL | 2 | 6.25 (≈ 10.5 µM) | –
COc1ccc(C(OC[C@@H](O)CNCCNC[C@H](O)COC(c2ccc(OC)cc2)c2ccc(OC)cc2)c2ccc(OC)cc2)cc1 | 4.73 (≈ 3.13 µg/mL) | >10 | 3.13 µg/mL | 8 | 25 (≈ 37.8 µM) | –
COCOc1ccc(C(OC[C@@H](O)CNCCNC[C@H](O)COC(c2ccc(OCOC)cc2)c2ccc(OCOC)cc2)c2ccc(OCOC)cc2)cc1 | 8 (≈ 6.25 µg/mL) | >10 | – | – | – | –
O[C@@H](CNCCNC[C@H](O)COC(c1ccc(Br)cc1)c1ccc(Br)cc1)COC(c1ccc(Br)cc1)c1ccc(Br)cc1 | 3.67 (≈ 3.14 µg/mL) | >10 | 3.13 µg/mL | 8 | 25 (≈ 29.2 µM) | –
CCOc1ccc(C(OC[C@H](O)CNCCNC[C@@H](O)COC(c2ccc(OCC)cc2)c2ccc(OCC)cc2)c2ccc(OCC)cc2)cc1 | 8.72 (≈ 6.25 µg/mL) | >10 | – | – | – | –
CC(C)(C)c1ccc(C(OC[C@H](O)CNCCNC[C@@H](O)COC(c2ccc(C(C)(C)C)cc2)c2ccc(C(C)(C)C)cc2)c2ccc(C(C)(C)C)cc2)cc1 | 32.7 (≈ 25 µg/mL) | >10 | – | – | – | –
O[C@H](CNCCNC[C@@H](O)COC(c1ccco1)c1ccco1)COC(c1ccco1)c1ccco1 | 50 (≈ 25 µg/mL) | >10 | – | – | – | –
Cc1ccc(C(OC[C@@H](O)CN2CCN(C[C@H](O)COC(c3ccc(C)cc3)c3ccc(C)cc3)CC2)c2ccc(C)cc2)cc1 | 40.1 (≈ 25 µg/mL) | >10 | – | – | – | –
O[C@@H](COC(c1ccc(Br)cc1)c1ccc(Br)cc1)CN1CCN(C[C@@H](O)COC(c2ccc(Br)cc2)c2ccc(Br)cc2)CC1 | 28.3 (≈ 25 µg/mL) | >10 | – | – | – | –
Cc1ccc(C(OC[C@H](O)CN2CCN(C[C@@H](O)COC(c3ccc(C)cc3)c3ccc(C)cc3)CC2)c2ccc(C)cc2)cc1 | 2.5 (≈ 1.56 µg/mL) | 12 | 1.56 µg/mL | 4 | 6.25 (≈ 10 µM) | 3.13 (≈ 5.03 µM)
Cc1ccc(C(OC[C@@H](O)CN2CCCN(C[C@H](O)COC(c3ccc(C)cc3)c3ccc(C)cc3)CC2)c2ccc(C)cc2)cc1 | 1.22 (≈ 0.777 µg/mL) | 30.77 | 0.78 µg/mL | 2 | 1.56 (≈ 2.45 µM) | 0.78 (≈ 1.22 µM)
CC(C)Oc1ccc(C(OC[C@@H](O)CNCCNC[C@H](O)COC(c2ccc(OC(C)C)cc2)c2ccc(OC(C)C)cc2)c2ccc(OC(C)C)cc2)cc1 | 16.2 (≈ 12.5 µg/mL) | >10 | – | – | – | –
O[C@H](COC(c1ccc(Br)cc1)c1ccc(Br)cc1)CN1CCN(C[C@H](O)COC(c2ccc(Br)cc2)c2ccc(Br)cc2)CC1 | 28.3 (≈ 25 µg/mL) | >10 | – | – | – | –
O[C@H](CNCCNC[C@@H](O)COC(c1cccs1)c1cccs1)COC(c1cccs1)c1cccs1 | 22.1 (≈ 12.5 µg/mL) | >10 | – | – | – | –
COc1ccc(C(OC[C@H](O)CNCCNC[C@@H](O)COC(c2ccc(OC)cc2)c2ccc(OC)cc2)c2ccc(OC)cc2)cc1 | 9.46 (≈ 6.25 µg/mL) | >10 | – | – | – | –
CC(C)Oc1ccc(C(OC[C@H](O)CNCCNC[C@@H](O)COC(c2ccc(OC(C)C)cc2)c2ccc(OC(C)C)cc2)c2ccc(OC(C)C)cc2)cc1 | 8.09 (≈ 6.25 µg/mL) | >10 | – | – | – | –
O[C@@H](CNCCNC[C@H](O)COC(c1cccs1)c1cccs1)COC(c1cccs1)c1cccs1 | 22.1 (≈ 12.5 µg/mL) | >10 | – | – | – | –
COc1ccc(C(OC[C@@H](O)CNCCNC[C@H](O)COC(c2ccc(OC)c(OC)c2)c2ccc(OC)c(OC)c2)c2ccc(OC)c(OC)c2)cc1OC | 16 (≈ 12.5 µg/mL) | >10 | – | – | – | –
O[C@H](CNCCNC[C@@H](O)COC(c1ccc2c(c1)OCCO2)c1ccc2c(c1)OCCO2)COC(c1ccc2c(c1)OCCO2)c1ccc2c(c1)OCCO2 | 16.2 (≈ 12.5 µg/mL) | >10 | – | – | – | –
O[C@H](CNCCNC[C@@H](O)COC(c1ccc2c(c1)OCO2)c1ccc2c(c1)OCO2)COC(c1ccc2c(c1)OCO2)c1ccc2c(c1)OCO2 | 17.4 (≈ 12.5 µg/mL) | >10 | – | – | – | –
O[C@@H](CNCCNC[C@H](O)COC(c1ccc2c(c1)OCO2)c1ccc2c(c1)OCO2)COC(c1ccc2c(c1)OCO2)c1ccc2c(c1)OCO2 | 8.72 (≈ 6.25 µg/mL) | >10 | – | – | – | –
COc1ccc(C(OC[C@H](O)CNCCNC[C@@H](O)COC(c2ccc(OC)c(OC)c2OC)c2ccc(OC)c(OC)c2OC)c2ccc(OC)c(OC)c2OC)c(OC)c1OC | 13.9 (≈ 12.5 µg/mL) | >10 | – | – | – | –
CC(C)(C)c1ccc(C(OC[C@@H](O)CNCCNC[C@H](O)COC(c2ccc(C(C)(C)C)cc2)c2ccc(C(C)(C)C)cc2)c2ccc(C(C)(C)C)cc2)cc1 | 16.3 (≈ 12.5 µg/mL) | >10 | – | – | – | –
Cc1ccc(C(OC[C@H](O)CN2CCCN(C[C@@H](O)COC(c3ccc(C)cc3)c3ccc(C)cc3)CC2)c2ccc(C)cc2)cc1 | 1.22 (≈ 0.777 µg/mL) | 26.92 | 0.78 µg/mL | 4 | 3.13 (≈ 4.91 µM) | 0.78 (≈ 1.22 µM)
CC[C@@H](CO)NCCN[C@@H](CC)CO [ETHAMBUTOL] | – | – | 7.64 µM | – | 3.13 (≈ 15.3 µM) | 3.13 (≈ 15.3 µM)
